Reference: ChEMBL document CHEMBL1122798, “Trypanocidal 1,3-arylene diketone bis(guanylhydrazone)s. Structure-activity relationships among substituted and heterocyclic analogues” (1984)

Key:
Assay type in all cases: functional
Mus musculus [1] = experiment: Compound was tested for Trypanocidal Activity in mice at 15 mg/kg; 4/15
Mus musculus [2] = experiment: Compound was tested for Trypanocidal Activity in mice at 25 mg/kg; 10/15
Mus musculus [3] = experiment: Compound was tested for Trypanocidal Activity in mice at 10 mg/kg; 0/5
Mus musculus [4] = experiment: Compound was tested for Trypanocidal Activity in mice at 40 mg/kg; 5/5
Mus musculus [5] = experiment: Compound was tested for Trypanocidal Activity in mice at 60 mg/kg; 0/5
Mus musculus [6] = species: Mus musculus; experiment: Effective dose against Trypanosoma brucei infection in mice
Procedure, shortened: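 Female Swiss-Webster mice (20–25 g) were infected ip with 5×10^4 T. brucei EATRO 110 organisms in fresh mouse blood diluted with minimum essential medium. Groups of 5 or 10 received a single ip dose in normal saline (solution or milled suspension, 20 μL/g) 6 h post-infection. Deaths within 72 h were scored as toxic. Survivors aparasitemic at 28 days (tail-blood wet films, phase contrast) counted as cures. ED50 was computed by Bliss/Litchfield–Wilcoxon, excluding toxic dosages.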

Mus musculus [7] = experiment: Compound was tested for Trypanocidal Activity in mice at 100 mg/kg; 0/5
Mus musculus [8] = experiment: Compound was tested for Trypanocidal Activity in mice at 15 mg/kg; 0/5
Mus musculus [9] = experiment: Compound was tested ffor Trypanocidal Activity in mice at 500 mg/kg; 0/5
Mus musculus [10] = experiment: Compound was tested for Trypanocidal Activity in mice at 40 mg/kg; 0/5
Mus musculus [11] = experiment: Compound was tested for Trypanocidal Activity in mice at 15 mg/kg; 10/10
Mus musculus [12] = experiment: Compound was tested for Trypanocidal Activity in mice at 2.5 mg/kg; 21/35
Mus musculus [13] = experiment: Compound was tested for Trypanocidal Activity in mice at 1.0 mg/kg; 0/10
Mus musculus [14] = experiment: Compound was tested for Trypanocidal Activity in mice at 25 mg/kg; 10/10
Mus musculus [15] = experiment: Compound was tested for Trypanocidal Activity in mice at 1.5 mg/kg; 2/25
Mus musculus [16] = experiment: Compound was tested for Trypanocidal Activity in mice at 4 mg/kg; 20/30
Mus musculus [17] = experiment: Compound was tested for Trypanocidal Activity in mice at 6 mg/kg; 26/30
Mus musculus [18] = experiment: Compound was tested for Trypanocidal Activity in mice at 40 mg/kg; toxic deaths; 1/5
Mus musculus [19] = experiment: Compound was tested for Trypanocidal Activity in mice at 10 mg/kg; 19/20
Mus musculus [20] = experiment: Compound was tested for Trypanocidal Activity in mice at 15 mg/kg; 9/10
Mus musculus [21] = experiment: Compound was tested for Trypanocidal Activity in mice at 2.5 mg/kg; 15/30
Mus musculus [22] = experiment: Compound was tested for Trypanocidal Activity in mice at 25 mg/kg; toxic deaths; 8/10
Mus musculus [23] = experiment: Compound was tested for Trypanocidal Activity in mice at 1.5 mg/kg; 3/30
Mus musculus [24] = experiment: Compound was tested for Trypanocidal Activity in mice at 10 mg/kg; 10/10
Mus musculus [25] = experiment: Compound was tested for Trypanocidal Activity in mice at 6 mg/kg; 9/10
Mus musculus [26] = experiment: Compound was tested for Trypanocidal Activity in mice at 4 mg/kg; 22/30

Compound: C/C(=N\NC(=N)N)c1ccc([N+](=O)[O-])c(/C(C)=N/NC(=N)N)c1.Cl
- Cures/total (Mus musculus [1]): 4
- Cures/total (Mus musculus [2]): 10
- Cures/total (Mus musculus [3]): 0
- Cures/total (Mus musculus [4]): 5
- Cures/total (Mus musculus [5]): 0
- ED50 (Mus musculus [6]): 20 mg/kg

Compound: C/C(=N\NC(=N)N)c1cc(/C(C)=N/NC(=N)N)c(O)cc1O.Cl
- Cures/total (Mus musculus [7]): 0
- Cures/total (Mus musculus [8]): 0
- Cures/total (Mus musculus [9]): 0
- Cures/total (Mus musculus [10]): 0

Compound: C/C(=N\NC(=N)N)c1cc(N)cc(/C(C)=N/NC(=N)N)c1.Cl
- Mice cured (number) (Mus musculus [11]): 10
- Cures/total (Mus musculus [12]): 21
- Cures/total (Mus musculus [13]): 0
- Cures/total (Mus musculus [14]): 10
- Cures/total (Mus musculus [15]): 2
- Cures/total (Mus musculus [16]): 20
- Cures/total (Mus musculus [5]): 0
- Cures/total (Mus musculus [17]): 26
- ED50 (Mus musculus [6]): 2.8 mg/kg
- Cures/total (Mus musculus [18]): 1
- Cures/total (Mus musculus [19]): 19

Compound: CC(=O)Nc1cc(/C(C)=N/NC(=N)N)cc(/C(C)=N/NC(=N)N)c1.Cl
- Cures/total (Mus musculus [20]): 9
- Cures/total (Mus musculus [21]): 15
- Cures/total (Mus musculus [13]): 0
- Cures/total (Mus musculus [22]): 8
- Cures/total (Mus musculus [23]): 3
- Cures/total (Mus musculus [24]): 10
- Cures/total (Mus musculus [10]): 0
- Cures/total (Mus musculus [25]): 9
- Cures/total (Mus musculus [26]): 22
